For assay [1], the target named is Potassium/sodium hyperpolarization-activated cyclic nucleotide-gated channel 1 (Mus musculus) (UniProt O88704). The assay is described as follows: Blockade of mouse HCN1 expressed in HEK293 cells at 5 uM at -120 f-current amplitude by patch-clamp electrophysiological assay relative to control. Type of assay: cell-based. The procedure, abridged: (§1)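 Single-concentration patch-clamp screen at 5 μM on HEK293 cells stably expressing mouse HCN1 or human HCN4. f-current block normalized to control; mean ± SEM of three to five experiments.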

For assay [2], the target named is T1, Potassium/sodium hyperpolarization-activated cyclic nucleotide-gated channel 4 (Homo sapiens) (UniProt Q9Y3Q4).
T1 sequence (whole entry): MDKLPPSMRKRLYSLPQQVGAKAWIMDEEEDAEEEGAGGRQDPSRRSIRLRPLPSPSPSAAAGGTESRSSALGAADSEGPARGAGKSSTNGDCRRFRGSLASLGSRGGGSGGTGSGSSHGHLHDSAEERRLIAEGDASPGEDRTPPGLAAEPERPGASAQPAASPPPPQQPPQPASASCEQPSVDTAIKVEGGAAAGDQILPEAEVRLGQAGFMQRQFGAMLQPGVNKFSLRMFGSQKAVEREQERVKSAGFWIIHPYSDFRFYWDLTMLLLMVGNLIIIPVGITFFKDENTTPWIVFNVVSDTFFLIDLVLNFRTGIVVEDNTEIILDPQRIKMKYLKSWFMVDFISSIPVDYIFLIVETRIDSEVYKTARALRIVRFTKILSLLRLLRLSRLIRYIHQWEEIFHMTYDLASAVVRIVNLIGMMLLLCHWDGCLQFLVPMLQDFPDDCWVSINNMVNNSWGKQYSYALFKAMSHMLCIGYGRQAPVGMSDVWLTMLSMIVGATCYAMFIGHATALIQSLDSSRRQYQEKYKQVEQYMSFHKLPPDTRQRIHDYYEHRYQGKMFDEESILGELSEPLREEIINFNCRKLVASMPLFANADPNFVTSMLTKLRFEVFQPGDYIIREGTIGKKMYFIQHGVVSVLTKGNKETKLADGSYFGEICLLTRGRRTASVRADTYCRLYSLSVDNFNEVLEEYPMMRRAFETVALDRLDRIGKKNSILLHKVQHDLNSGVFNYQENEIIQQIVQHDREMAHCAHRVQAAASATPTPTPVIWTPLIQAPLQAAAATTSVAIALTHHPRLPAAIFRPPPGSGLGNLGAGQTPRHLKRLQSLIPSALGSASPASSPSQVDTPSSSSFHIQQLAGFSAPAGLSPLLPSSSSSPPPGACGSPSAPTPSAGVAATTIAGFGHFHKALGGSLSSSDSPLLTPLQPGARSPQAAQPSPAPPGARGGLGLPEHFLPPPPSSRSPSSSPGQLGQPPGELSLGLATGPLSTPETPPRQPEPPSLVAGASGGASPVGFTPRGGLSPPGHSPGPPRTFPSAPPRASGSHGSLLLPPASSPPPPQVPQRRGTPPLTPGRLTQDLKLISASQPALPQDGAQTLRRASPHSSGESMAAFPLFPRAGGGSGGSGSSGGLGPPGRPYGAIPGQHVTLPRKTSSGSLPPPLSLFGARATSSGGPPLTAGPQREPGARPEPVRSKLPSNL
The assay is described as follows: Blockade of human HCN4 expressed in HEK293 cells at 5 uM at -120 f-current amplitude by patch-clamp electrophysiological assay relative to control. Type of assay: cell-based. The procedure, abridged: as §1
(In general: Patch clamp records ionic current or voltage across a cell membrane.)

For assay [3], the target named is Potassium/sodium hyperpolarization-activated cyclic nucleotide-gated channel 1 (Mus musculus, UniProt O88704). The assay can be described thus: Blockade of mouse HCN1 expressed in HEK293 cells at -120 f-current amplitude by patch-clamp electrophysiological assay. The class given is cell-based. The method, boiled down: (§2)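 HEK293 cells stably transfected with mouse HCN1, mouse HCN2 or human HCN4. Patch-clamp recordings of hyperpolarization-activated f-current at varied concentrations to derive EC50.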

The target of assay [4] is T2, Potassium/sodium hyperpolarization-activated cyclic nucleotide-gated channel 2 (Mus musculus, UniProt O88703).
T2 sequence (O88703 whole entry): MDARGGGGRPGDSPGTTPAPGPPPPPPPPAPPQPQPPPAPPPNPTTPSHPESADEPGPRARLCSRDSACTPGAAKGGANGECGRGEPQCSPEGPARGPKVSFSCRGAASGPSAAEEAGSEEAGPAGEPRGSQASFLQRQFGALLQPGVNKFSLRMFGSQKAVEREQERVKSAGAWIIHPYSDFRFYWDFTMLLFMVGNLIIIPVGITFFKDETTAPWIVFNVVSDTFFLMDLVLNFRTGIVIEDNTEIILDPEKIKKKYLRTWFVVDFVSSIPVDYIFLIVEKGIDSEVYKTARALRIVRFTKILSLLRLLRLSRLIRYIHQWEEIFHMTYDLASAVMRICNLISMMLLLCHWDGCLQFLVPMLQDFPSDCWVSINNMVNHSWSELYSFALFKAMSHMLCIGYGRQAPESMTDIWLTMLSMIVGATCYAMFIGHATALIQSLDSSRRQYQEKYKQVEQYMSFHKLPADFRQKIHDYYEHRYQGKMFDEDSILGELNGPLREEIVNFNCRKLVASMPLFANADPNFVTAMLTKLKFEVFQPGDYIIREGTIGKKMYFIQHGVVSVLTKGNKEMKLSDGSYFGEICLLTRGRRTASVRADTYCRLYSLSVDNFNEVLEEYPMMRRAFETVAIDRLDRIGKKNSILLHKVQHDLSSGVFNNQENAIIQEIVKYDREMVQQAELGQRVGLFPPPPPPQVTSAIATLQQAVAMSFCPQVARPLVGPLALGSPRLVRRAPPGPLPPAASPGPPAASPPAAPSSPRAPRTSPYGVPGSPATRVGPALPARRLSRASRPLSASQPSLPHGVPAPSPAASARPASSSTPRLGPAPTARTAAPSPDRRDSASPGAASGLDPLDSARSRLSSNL
The assay is described as follows: Blockade of mouse HCN2 expressed in HEK293 cells at -120 f-current amplitude by patch-clamp electrophysiological assay. The class given is cell-based. The procedure, abridged: as §2

Assay [5] addresses T3, Potassium/sodium hyperpolarization-activated cyclic nucleotide-gated channel 4 (Homo sapiens, UniProt Q9Y3Q4).
T3 sequence (Q9Y3Q4 whole entry): T1 sequence (whole entry)
The assay is described as follows: Blockade of human HCN4 expressed in HEK293 cells at -120 f-current amplitude by patch-clamp electrophysiological assay. Type of assay: cell-based. The method, boiled down:
as §2

Assay [6] can be described thus: Blockade of HCN in guinea pig spontaneously beating atria assessed as reduction of heart rate measured for 15 mins. Type of assay: tissue-based, Cavia porcellus. The procedure, abridged: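 Isolated spontaneously beating guinea pig atria; cumulative concentrations 10-9-10-4 M applied, decrease in atrial rate recorded. EC50 obtained by fitting the concentration-effect curve to the Hill equation; mean ± SEM of three to four experiments.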

Assay [7] can be described thus: Selectivity ratio of EC50 for mouse HCN1 to EC50 for human HCN4. The method, boiled down:
(§3)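 Selectivity expressed as the ratio of EC50 values from patch-clamp on stably transfected HEK293 cells expressing mouse HCN1, mouse HCN2 or human HCN4.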

Assay [8] is filed under the species Mus musculus. The assay can be described thus: Selectivity ratio of EC50 for mouse HCN1 to EC50 for mouse HCN2. The procedure, abridged:
as §3

The species entered for assay [9] is Mus musculus. The assay can be described thus: Selectivity ratio of EC50 for mouse HCN2 to EC50 for mouse HCN1. The procedure, abridged: as §3
Assay [10] can be described thus: Selectivity ratio of EC50 for mouse HCN2 to EC50 for human HCN4. The procedure, abridged:
as §3

pEC50: −log10 of the molar value.

Potassium/sodium hyperpolarization-activated cyclic nucleotide-gated channel 1, sequence (O88704 whole entry): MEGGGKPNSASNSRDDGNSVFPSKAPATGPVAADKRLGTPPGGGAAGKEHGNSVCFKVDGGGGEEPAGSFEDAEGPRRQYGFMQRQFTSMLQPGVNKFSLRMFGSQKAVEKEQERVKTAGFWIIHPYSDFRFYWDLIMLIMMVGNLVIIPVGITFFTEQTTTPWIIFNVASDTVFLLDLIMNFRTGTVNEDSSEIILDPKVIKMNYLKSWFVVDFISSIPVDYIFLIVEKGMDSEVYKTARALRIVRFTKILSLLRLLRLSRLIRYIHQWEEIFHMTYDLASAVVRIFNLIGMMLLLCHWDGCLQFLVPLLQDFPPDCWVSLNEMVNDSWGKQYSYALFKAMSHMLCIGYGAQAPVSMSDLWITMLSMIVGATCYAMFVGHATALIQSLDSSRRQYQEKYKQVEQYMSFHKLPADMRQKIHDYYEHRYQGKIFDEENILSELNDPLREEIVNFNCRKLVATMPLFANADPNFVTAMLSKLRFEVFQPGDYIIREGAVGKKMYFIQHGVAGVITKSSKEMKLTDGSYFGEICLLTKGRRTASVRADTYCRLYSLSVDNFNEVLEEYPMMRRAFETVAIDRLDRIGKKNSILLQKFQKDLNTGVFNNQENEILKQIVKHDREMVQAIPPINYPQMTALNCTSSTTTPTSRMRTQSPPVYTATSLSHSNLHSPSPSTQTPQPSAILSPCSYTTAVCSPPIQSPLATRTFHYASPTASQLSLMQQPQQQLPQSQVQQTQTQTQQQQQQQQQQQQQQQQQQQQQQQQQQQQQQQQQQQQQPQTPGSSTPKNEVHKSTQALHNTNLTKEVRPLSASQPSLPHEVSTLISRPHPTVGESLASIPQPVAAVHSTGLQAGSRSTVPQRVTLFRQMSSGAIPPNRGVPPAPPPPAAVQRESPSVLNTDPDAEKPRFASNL
Potassium/sodium hyperpolarization-activated cyclic nucleotide-gated channel 1 (Mus musculus), sequence (O88704 whole entry): as above

On to `COc1ccc([C@@H](C)CN(C)C/C=C/CN2C=Cc3cc(OC)c(OC)cc3CC2=O)cc1OC`, for which the residual activity in assay [1] was 85%; in [2], 72%.
For `COc1ccc([C@H](C)CN(C)C/C=C/CN2C=Cc3cc(OC)c(OC)cc3CC2=O)cc1OC`, in that order: 85% and 71%.
For `COc1ccc(CCN(C)CCCN2CCc3cc(OC)c(OC)cc3CC2=O)cc1OC` [ZATEBRADINE], the pEC50 in assay [3] is 4.78; in assay [4], 5.26; in assay [5], 5.07; in assay [6] it was 4.87.
As for `COc1ccc([C@H](C)CN(C/C=C/CN2C=Cc3cc(OC)c(OC)cc3CC2=O)C/C=C/CN2C=Cc3cc(OC)c(OC)cc3CC2=O)cc1OC`, the residual activity in assay [1] amounted to 93%; in [2] it was 83%.
Take `COc1ccc([C@H](C)CN(C/C=C\CN2C=Cc3cc(OC)c(OC)cc3CC2=O)C/C=C\CN2C=Cc3cc(OC)c(OC)cc3CC2=O)cc1OC`: the residual activity in assay [1] stood at 76%; in assay [2], 92%. Also, the pEC50 in assay [3] was 4.75; in assay [4] it was 4.30; in assay [5], 3.87.
As for `COc1ccc(CCN(C)C/C=C/CN2C=Cc3cc(OC)c(OC)cc3CC2=O)cc1OC`, the figures for the residual activity in assay [1] and in [2] were 35% and 53%, respectively. The negative logarithm of the EC50 (pEC50) in assay [3] is 5.64; in assay [4], 4.76; in assay [5] it was 5.14; in assay [6], 4.95.
Consider `COc1ccc(CCN(C)C/C=C\CN2C=Cc3cc(OC)c(OC)cc3CC2=O)cc1OC`, for which the residual activity in [1] was determined as 53%; in assay [2], 59%. The pEC50 was 5.25 in [3], 4.61 in [4], 5.15 in [5] and 4.80 in assay [6].
Turning to `COc1ccc(CCN(C/C=C\CN2C=Cc3cc(OC)c(OC)cc3CC2=O)C/C=C\CN2C=Cc3cc(OC)c(OC)cc3CC2=O)cc1OC`, the residual activity turned out to be 82% in assay [1] and 75% in assay [2]. In addition, the negative logarithm of the EC50 (pEC50) in [3] is 3.97; in assay [4], 3.83; in [5] it was 4.15.
On to `COc1cc2c(cc1OC)CC(=O)N(CCCN(C)C[C@H]1Cc3cc(OC)c(OC)cc31)CC2` [IVABRADINE], for which the residual activity in assay [1] is 47%; in assay [2], 49%. For the same compound, the values for the negative-log EC50 (pEC50) in assay [3], in assay [4] and in [5] were 5.35, 5.34 and 5.37, respectively.
In the case of `COc1ccc([C@@H](C)CN(C/C=C\CN2C=Cc3cc(OC)c(OC)cc3CC2=O)C/C=C\CN2C=Cc3cc(OC)c(OC)cc3CC2=O)cc1OC`, the residual activity in assay [1] is 27%; in assay [2], 93%. The negative-log EC50 (pEC50) in [3] was 6.22; in assay [4] it was 4.74; in assay [5], 3.98; in assay [6], 3.95. Besides, the values for the Selectivity ratio in assay [7] and in assay [8] were 170 and 30, respectively.
Regarding `COc1ccc([C@H](C)CN(C)C/C=C\CN2C=Cc3cc(OC)c(OC)cc3CC2=O)cc1OC`, the figures for the residual activity in assay [1] and in assay [2] were 76% and 91%, respectively. Further, the negative logarithm of the EC50 (pEC50) in assay [3] is 4.50; in assay [4] it was 4.59; in assay [5], 4.50.
Regarding `COc1ccc([C@@H](C)CN(C)C/C=C\CN2C=Cc3cc(OC)c(OC)cc3CC2=O)cc1OC`, the residual activity in assay [1] came to 63%; in assay [2], 83%. Also, the pEC50 in [3] was 5.03; in assay [4], 5.64; in assay [5], 4.60; in [6], 5.15. The Selectivity ratio worked out at 4 in [9] and 10 in assay [10].
As for `COc1ccc([C@@H](C)CN(C/C=C/CN2C=Cc3cc(OC)c(OC)cc3CC2=O)C/C=C/CN2C=Cc3cc(OC)c(OC)cc3CC2=O)cc1OC`, the residual activity amounted to 60% in assay [1] and 73% in assay [2].

What is called pEC50 is the EC50 on a negative log10 scale, so that one unit is a factor of ten.
